18 molecules from PubChem BioAssay can be followed below.

Calls of active or inactive are those of the source. Rule as the data show it, unless noted: active = inhibition above about 30%; inactive = the rest.

Assay [1] is described as follows: reduced viability of SK-BR-3 breast cancer cells – cell-based, 24 h, human, pilot screen (AID 572;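 active = viability at or below 10% of carrier control in both of two separate runs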;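 also: compound exposure lasted between 18 and 24 h rather than exactly 24 h; 100% = carrier-treated control wells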). To be noted: SK-BR-3 viability, CellTiter-Glo luminescence, at 10 µM, stronger effect = lower value.
A short description of assay [2]: HUVEC growth inhibition – cell-based, human, primary screen (AID 575;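 active = viability at or below 30% in both replicate assays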;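 also: 100% = median of untreated cell wells with 0.1% DMSO on each plate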). The following applies: HUVEC proliferation, CellTiter-Glo luminescence, 72 h; at 10 µM; stronger effect = lower value. The gist of the method: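 system = HUVEC primary cells | amount = 1250 cells/well | buffer or medium = supplemented EBM, 2% fetal bovine serum | dosing = single-point 10 µM, DMSO 0.1% final | times = 72 h compound incubation | detection = CTG luminescence | read-out = % viability relative to median vehicle-well signal on each plate | control set = vehicle and MePR control wells | format = collagen-coated 384-well format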
A general note: ATP-based viability assays read luminescence as a measure of living cells.

A short description of assay [3]: H69AR cell proliferation blockers – human, duplicate replicates, primary screen (AID 580;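 active = viability at or under a set limit in both replicates, limit being median viability minus 3 SD, cut at about 48% in these data, passing the limit was not always enough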;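 also: 100% = mean luminescence of untreated wells and 0% = no signal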). The following applies: H69AR lung tumor cells viability, ATP luminescence, 72 h; at 10 µM; stronger effect = lower value.
The nature of assay [4]: MRP1 drug-resistance reversers in H69AR cells – cell-based, doxorubicin co-treatment, pilot screen (AID 601;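 active = viability loss from added drug above about 55%, and viability with drug at most 40%, in both replicates, limit read from the data, passing the limit was not always enough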). The following applies: CellTiter-Glo, 72 h, at 10 µM; for differential viability (reversal): stronger effect = higher value.
Assay [5] in a line: yeast transport mutant growth inhibition pilot in 384-well plates, post-Golgi transport modulator project (AID 636; in the data active = inhibition above about 31%). The following applies: absorbance 615 nm, about 18 h, stronger effect = higher value.
Assay [6] can be described thus: growth suppression of yeast trafficking mutant, preliminary HTS, modulators of trafficking downstream of Golgi apparatus project, 1536-format plate, OD 615 nm (AID 637). To be noted: yeast transport mutant growth, absorbance 615 nm, 18 h; stronger effect = higher value.
Setting [7] is: H69AR cells + 2 uM doxorubicin, measured here: viability with 2 uM doxorubicin, stronger effect = lower value.
[8] abbreviates: H69AR cells, compound alone cytotoxicity.

A word on the viability: it is a read-out of living cells in per cent, often relative to untreated cells. As usually defined, the inhibition is the relative decrease from the control value, in per cent.

`O=C(NCCCN1CCN(c2cccc(Cl)c2)CC1)c1ccc(N2CCCC2=O)cc1`: the viability in assay [1] is 69% (inactive); in assay [2], 76.1% (inactive); in assay [3], 89.1% (inactive); in assay [4] (setting [7]), 94.5%; in assay [4] (setting [8]) it was 89.1%. Besides, the differential viability (reversal) in assay [4] (H69AR cells + 2 uM doxorubicin) is -5.41% (inactive). Besides, the inhibition in assay [5] was -1.1% (inactive); in assay [6], 4.91% (inactive).
As to `O=C1C2CC=C(Cl)CC2C(=O)N1CNc1ccccn1` (centres undefined), the viability is 112% (inactive) in assay [1]; 108% (inactive) in assay [2]; 98.8% (inactive) in assay [3]; 105% in assay [4] (setting [7]); 98.8% in assay [4] (setting [8]). For the same molecule, the differential viability (reversal) in assay [4] (H69AR cells + 2 uM doxorubicin) was -6.09% (inactive). The inhibition is -2.05% (inactive) in assay [5] and 5.65% (inactive) in assay [6].
With `COC(=O)CNC(=O)COC(=O)c1cc(Cl)cc(Cl)c1N`, the viability in assay [1] is 104% (inactive); in assay [2] it was 96.6% (inactive); in assay [3], 92.6% (inactive); in assay [4] (setting [7]) it was 95.5%; in assay [4] (setting [8]), 92.6%. In addition, the differential viability (reversal) in assay [4] (H69AR cells + 2 uM doxorubicin) was -2.94% (inactive). For the same molecule, the inhibition in assay [5] was 0.82% (inactive); in assay [6], 45.3% (active).
As to `Cc1ccc2nc(-c3ccccn3)cc(C(=O)N3CCN(c4ncccn4)CC3)c2c1`, the viability in assay [1] is 100% (inactive); in assay [2], 102% (inactive); in assay [3], 77.8% (inactive); in assay [4] (setting [7]), 83.5%; in assay [4] (setting [8]), 77.8%. Also, the differential viability (reversal) in assay [4] (H69AR cells + 2 uM doxorubicin) is -5.74% (inactive). Further, the inhibition in assay [5] is -2.7% (inactive); in assay [6], 0.91% (inactive).
In the case of `CN1CCN(C(=O)NC2CCCN2S(=O)(=O)c2ccc(Cl)cc2)CC1` (centres undefined), the viability is 100% (inactive) in assay [1]; 96.4% (inactive) in assay [2]; 88.9% (inactive) in assay [3]; 89.6% in assay [4] (setting [7]); 88.9% in assay [4] (setting [8]). Further, the differential viability (reversal) in assay [4] (H69AR cells + 2 uM doxorubicin) was -0.73% (inactive). For the same molecule, the inhibition in assay [5] is -1.1% (inactive); in assay [6] it was -4.68% (inactive).
Turning to `Cc1cc(C)n2nc(SCC(=O)N(C)Cc3ccccc3)nc2n1`, the viability in assay [1] is 109% (inactive); in assay [2], 107% (inactive); in assay [3] it was 81.7% (inactive); in assay [4] (setting [7]) it was 102%; in assay [4] (setting [8]), 81.7%. Also, in assay [4] (H69AR cells + 2 uM doxorubicin), the differential viability (reversal) is -20.2% (inactive). Also, the inhibition in assay [5] is -6.85% (inactive); in assay [6] it was 1.82% (inactive).
As for `CN(CC(=O)Nc1cccnc1)S(=O)(=O)c1cc(Cl)ccc1Cl`, the viability in assay [1] was 104% (inactive); in assay [2], 105% (inactive); in assay [3], 91.7% (inactive); in assay [4] (setting [7]) it was 99.2%; in assay [4] (setting [8]), 91.7%. The differential viability (reversal) in assay [4] (H69AR cells + 2 uM doxorubicin) was -7.51% (inactive). Moreover, the inhibition in assay [5] was -0.14% (inactive); in assay [6] it was 6.73% (inactive).
Regarding `COC(=O)c1cccc(NC(=O)CN2CCN(Cc3ccccc3)CC2)c1`, the viability was 56% (inactive) in assay [1]; 105% (inactive) in assay [2]; 90.5% (inactive) in assay [3]; 93.4% in assay [4] (setting [7]); 90.5% in assay [4] (setting [8]). Further, the differential viability (reversal) in assay [4] (H69AR cells + 2 uM doxorubicin) was -2.89% (inactive). The inhibition was -5.34% (inactive) in assay [5] and -0.36% (inactive) in assay [6].
`CC(C)n1c(NCc2c[nH]c3ccccc23)nc2ccccc21`: the viability in assay [1] was 91% (inactive); in assay [2], 79.6% (inactive); in assay [3], 74.8% (inactive); in assay [4] (setting [7]), 78.4%; in assay [4] (setting [8]), 74.8%. Moreover, the differential viability (reversal) in assay [4] (H69AR cells + 2 uM doxorubicin) was -3.61% (inactive). For the same molecule, the inhibition was -9.45% (inactive) in assay [5] and -5.16% (inactive) in assay [6].
Take `COc1cccc(NC(=O)N2CCC(N3CCCCC3)CC2)c1`: the viability in assay [1] is 92% (inactive); in assay [2] it was 88.2% (inactive); in assay [3] it was 94.5% (inactive); in assay [4] (setting [7]), 97.1%; in assay [4] (setting [8]), 94.5%. In addition, the differential viability (reversal) in assay [4] (H69AR cells + 2 uM doxorubicin) was -2.56% (inactive). For the same molecule, the results for the inhibition in assay [5] and in assay [6] were -4.29% (inactive) and -0.49% (inactive), respectively.
With `CCn1nnnc1SCC(=O)Nc1nc(-c2cccs2)cs1`, the viability in assay [1] was 110% (inactive); in assay [2], 83.8% (inactive); in assay [3], 86.5% (inactive); in assay [4] (setting [7]), 68.3%; in assay [4] (setting [8]), 86.5%. Moreover, the differential viability (reversal) in assay [4] (H69AR cells + 2 uM doxorubicin) is 18.2% (inactive). Moreover, the figures for the inhibition in assay [5] and in assay [6] were -11% (inactive) and 3.87% (inactive), respectively.
In the case of `CC1=C(C(=O)N2CCOCC2)C(c2ccsc2)C2=C(CCCC2=O)N1` (centres undefined), the viability in assay [1] was 96% (inactive); in assay [2], 107% (inactive); in assay [3], 90.4% (inactive); in assay [4] (setting [7]) it was 90.5%; in assay [4] (setting [8]), 90.4%. In addition, the differential viability (reversal) in assay [4] (H69AR cells + 2 uM doxorubicin) was -0.065% (inactive). The results for the inhibition in assay [5] and in assay [6] were -2.47% (inactive) and 7.74% (inactive), respectively.
Consider `Cc1cccc(C)c1OCC(=O)Nc1cccc(NC(=O)c2ccco2)c1`, for which the viability in assay [1] was 97% (inactive); in assay [2], 71.2% (inactive); in assay [3], 84.6% (inactive); in assay [4] (setting [7]), 83.1%; in assay [4] (setting [8]), 84.6%. Besides, the differential viability (reversal) in assay [4] (H69AR cells + 2 uM doxorubicin) is 1.53% (inactive). Further, the figures for the inhibition in assay [5] and in assay [6] were -3.29% (inactive) and -0.16% (inactive), respectively.
With `CC(C)C12CN3CC(C(C)C)(CN(C1)C3c1ccc3c(c1)OCO3)C2=O` (centres undefined), the viability was 117% (inactive) in assay [1]; 91.8% (inactive) in assay [2]; 85.5% (inactive) in assay [3]; 86.2% in assay [4] (setting [7]); 85.5% in assay [4] (setting [8]). In assay [4] (H69AR cells + 2 uM doxorubicin), the differential viability (reversal) is -0.655% (inactive). For the same molecule, the results for the inhibition in assay [5] and in assay [6] were -1.6% (inactive) and 0.18% (inactive), respectively.
With `Cc1oc2cc3c(C(=O)OCCN(C)C)c(C)oc3cc2c1C(=O)OCCN(C)C`, the viability in assay [1] was 92.5% (inactive); in assay [2] it was 72.2% (inactive); in assay [3] it was 90.4% (inactive); in assay [4] (setting [7]) it was 107%; in assay [4] (setting [8]) it was 90.4%. Moreover, the differential viability (reversal) in assay [4] (H69AR cells + 2 uM doxorubicin) was -16.8% (inactive). In addition, the inhibition in assay [5] was -3.95% (inactive); in assay [6], -10% (inactive).
Regarding `CCOC(=O)C1/C(=N\O)CC(C)(O)C(C(=O)OCC)C1c1ccc(N(C)C)cc1` (centres undefined), the viability in assay [1] was 72% (inactive); in assay [2], 96.9% (inactive); in assay [3] it was 87.5% (inactive); in assay [4] (setting [7]), 101%; in assay [4] (setting [8]) it was 87.5%. For the same molecule, the differential viability (reversal) in assay [4] (H69AR cells + 2 uM doxorubicin) was -13.3% (inactive). Moreover, the inhibition was 1.64% (inactive) in assay [5] and 5.48% (inactive) in assay [6].
For the molecule `CCn1c(SCC(=O)C(C)(C)C)nnc1-c1cnccn1`, the viability is 81% (inactive) in assay [1]; 107% (inactive) in assay [2]; 105% (inactive) in assay [3]; 89.2% in assay [4] (setting [7]); 105% in assay [4] (setting [8]). Moreover, the differential viability (reversal) in assay [4] (H69AR cells + 2 uM doxorubicin) was 15.9% (inactive). Also, the values for the inhibition in assay [5] and in assay [6] were -3.7% (inactive) and -9.35% (inactive), respectively.
For `COC(=O)c1nnn(-c2ccccc2)c1N`, the viability in assay [1] was 103% (inactive); in assay [2], 100% (inactive); in assay [3], 103% (inactive); in assay [4] (setting [7]), 105%; in assay [4] (setting [8]) it was 103%. In addition, the differential viability (reversal) in assay [4] (H69AR cells + 2 uM doxorubicin) is -1.73% (inactive). Also, the inhibition in assay [5] is -1.82% (inactive); in assay [6] it was 3.61% (inactive).
